Reference: publication PMC3419923 (The EMBO Journal, 2012)

System: PepTSt
Assay: Kinetics of proton-driven glycylsarcosine uptake in PepTSt proteoliposomes
Assay type: biochemical, Streptococcus thermophilus
Conditions: proton-driven proteoliposome uptake, pH 6.5
In short: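 PepTSt proteoliposomes (1:40 protein:lipid, extruded 400 nm) loaded with 20 mM KPi pH 6.50, 100 mM K acetate, 2 mM MgSO4. Diluted 1:50 into 20 mM NaPIPES […], 2 mM MgSO4, 10 μM valinomycin, giving an inside-negative potential that drives H+/peptide uptake. 3H peptide added at varying concentrations, 25°C. Quenched with ice-cold LiCl, filtered, counted, and converted to molar amounts via standard curves.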

## glycylsarcosine
  maximal rate of uptake, Vmax: 631 nmol min^−1 mg^−1 PepTSt
